The source made the active and inactive calls. The rule behind the calls is not given here. Some results are limits rather than exact numbers.

The test system of series [1] is Trypanosoma cruzi. Briefly: Antitrypanosomal activity against intracellular Trypanosoma cruzi infected in human U2OS cells after 48 hrs by confocal microscopy. Type of series: functional, organism-based. In a few lines:
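T. cruzi tissue-culture trypomastigotes were raised in LLC-MK2 cells. U2OS cells and parasites were mixed, dispensed onto compound plates and incubated 48 h at 37 °C, 5 % CO₂. Cells were fixed with 4 % paraformaldehyde, DRAQ5-stained and imaged by confocal microscopy to count parasites and infection ratio. Controls: benznidazole 400 µM and 1 % DMSO. EC₅₀ derived from infection ratio normalized to the controls.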

A short description of series [2]: Cytotoxicity against human U2OS cells infected with intracellular Trypanosoma cruzi. Type of series: cell-based. A digest of the protocol:
(§1)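 U2OS cytotoxicity was measured in the same 48 h T. cruzi infection assay by counting host cell numbers in the DRAQ5-stained confocal images to give CC₅₀. SI was calculated from EC₅₀ and CC₅₀.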

A short description of series [3]: Selectivity index, ratio of IC50 for human U2OS cells to IC50 for intracellular Trypanosoma cruzi. The format is toxicity, cell-based. The conditions noted are these: U2OS cells versus intracellular Trypanosoma cruzi, read-out: Selectivity Index. In a few lines: as §1
The subject of series [4] is Trypanosoma cruzi. Put plainly: Antitrypanosomal activity against intracellular Trypanosoma cruzi infected in human U2OS cells assessed as reduction in parasite count at 400 uM after 48 hrs by confocal microscopy. Type of series: functional, organism-based.
Series [5] relates to Trypanosoma cruzi. Briefly: Antitrypanosomal activity against intracellular Trypanosoma cruzi infected in human U2OS cells assessed as reduction in parasite count at 12.5 uM after 48 hrs by confocal microscopy. The format is functional, organism-based.
In series [6] the test system is Leishmania donovani. Put plainly: Antileishmanial activity against intracellular amastigote stage of Leishmania donovani MHOM/ET/67/HU3 infected in human THP1 cells after 3 days by confocal microscopy. Particulars: MHOM/ET/67/HU3, THP-1, 72 h. The format is functional, organism-based.
Series [7] can be described thus: Cytotoxicity against human THP1 cells infected with intracellular amastigote stage of Leishmania donovani MHOM/ET/67/HU3. The format is cell-based, THP-1. A digest of the protocol: (§2)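 Host THP-1 cytotoxicity was taken from the same intracellular amastigote images (PMA-differentiated, infected, 3-day compound exposure) by counting cell numbers normalized to 1 % DMSO. CC₅₀ is the average of duplicates; SI was calculated from EC₅₀ and CC₅₀.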

A short description of series [8]: Selectivity index, ratio of IC50 for human THP1 cells to IC50 for intracellular amastigote stage of Leishmania donovani MHOM/ET/67/HU3. Type of series: toxicity, cell-based, THP-1. The conditions noted are these: read-out: Selectivity Index. A digest of the protocol: as §2
The test system of series [9] is Leishmania donovani. Put plainly: Antileishmanial activity against intracellular amastigote stage of Leishmania donovani MHOM/ET/67/HU3 infected in human THP1 cells assessed as reduction in parasite count at 12.5 uM after 3 days by confocal microscopy. Type of series: functional, organism-based. The conditions noted are these: THP-1.
Series [10] has as its system Trypanosoma cruzi. Put plainly: Antitrypanosomal activity against intracellular Trypanosoma cruzi infected in human U2OS cells assessed as reduction in parasite count at 6.25 uM after 48 hrs by confocal microscopy. The format is functional, organism-based.
Series [11] deals with Leishmania donovani. Briefly: Antileishmanial activity against extracellular promastigote stage of Leishmania donovani MHOM/ET/67/HU3 incubated for 28 hrs followed by additional 20 hrs incubation.

As for `O=C(Cn1ccnc1[N+](=O)[O-])NCc1ccccc1` [BENZNIDAZOLE], the EC50 (usually the concentration at which the effect is half-maximal) with Trypanosoma cruzi [1] is 20.7 µM. In addition, the CC50 (as a rule, the concentration giving 50% cytotoxicity) in series [2] is greater than 50 µM. Further, the selectivity ratio in series [3] is greater than 2.42. For the same compound, in the series with Trypanosoma cruzi [4], the “growth inhibition (GI)” value was “Active”. For the same compound, the “growth inhibition (GI)” value with Trypanosoma cruzi [5] is “inactive”.

Regarding `CC(C)(C)c1ccc(CN2C3=NCCN3c3ccccc32)cc1`, the results for the EC50 in the series on Leishmania donovani [6], with Trypanosoma cruzi [1] and in the series on Leishmania donovani [11] were 3.05 µM, 1.1 µM and 1.25 µM, respectively. Also, the values for the CC50 in series [7] and in [2] were greater than 50 µM and 36.5 µM, respectively. Besides, the selectivity ratio in series [8] was greater than 16.4; in series [3], 33.2. For the same compound, the inhibition result with Trypanosoma cruzi [1] was “Dose-dependent effect”. For the same compound, the “growth inhibition (GI)” value in the series with Leishmania donovani [9] and in the series on Trypanosoma cruzi [10] was “Active” each time.

The values above are taken from ChEMBL document CHEMBL3352366, “Synthesis and biological evaluation of 2,3-dihydroimidazo[1,2-a]benzimidazole derivatives against Leishmania donovani and Trypanosoma cruzi” (Eur J Med Chem, 2014).
